Source: ChEMBL document CHEMBL1255424, “Antistaphylococcal activity of ACHN-490 tested alone and in combination with other agents by time-kill assay” (2010)
Converted amounts (≈) assume the structure as drawn.

How the values were obtained:
Assay type in all cases: functional
[1] = test system: Staphylococcus aureus; test: Antibacterial activity against community-acquired methicillin-resistant panton-valentine leukocidin-positive Staphylococcus aureus isolate 1469 after 24 hrs by modified broth macrodilution method; details: isolate 1469, 24 h
Procedure, shortened: (§1)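 MIC read after 24 h incubation by modified broth macrodilution, validated per CLSI recommendations, against recent clinical MRSA isolates (hospital- and community-acquired, hVISA, VISA, VRSA). Daptomycin tests ran in Mueller-Hinton broth with added calcium.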

[2] = test system: Staphylococcus aureus; test: Antibacterial activity against vancomycin-susceptible Staphylococcus aureus after 24 hrs by modified broth macrodilution method
Procedure, shortened: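 MICs determined in recent clinical MRSA isolates by a modified broth macrodilution method per CLSI recommendations, with 24 h incubation. Daptomycin tests used Mueller-Hinton broth supplemented with calcium. Value is the lowest inhibitory drug concentration.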

[3] = test system: Staphylococcus aureus; test: Antibacterial activity against vancomycin-intermediate Staphylococcus aureus isolate 1014 after 24 hrs by modified broth macrodilution method; details: isolate 1014, 24 h; procedure, shortened: as §1
[4] = test system: Staphylococcus aureus; test: Antibacterial activity against community-acquired methicillin-resistant panton-valentine leukocidin-positive Staphylococcus aureus isolate 813 after 24 hrs by modified broth macrodilution method; details: isolate 813, 24 h; procedure, shortened: as §1
[5] = test system: Staphylococcus aureus; test: Antibacterial activity against hospital-acquired methicillin-resistant Staphylococcus aureus isolate 1743 after 24 hrs by modified broth macrodilution method; details: isolate 1743, 24 h; procedure, shortened: as §1
[6] = test system: Staphylococcus aureus; test: Antibacterial activity against vancomycin-intermediate Staphylococcus aureus isolate 1007 after 24 hrs by modified broth macrodilution method; details: isolate 1007, 24 h; procedure, shortened: as §1
[7] = test system: Staphylococcus aureus; test: Antibacterial activity against community-acquired methicillin-resistant panton-valentine leukocidin-positive Staphylococcus aureus isolate 815 after 24 hrs by modified broth macrodilution method; details: isolate 815, 24 h; procedure, shortened: as §1
[8] = test system: Staphylococcus aureus; test: Antibacterial activity against methicillin-resistant Staphylococcus aureus isolate 2003 after 24 hrs by modified broth macrodilution method; details: isolate 2003, 24 h; procedure, shortened: as §1
[9] = test system: Staphylococcus aureus; test: Antibacterial activity against vancomycin-intermediate Staphylococcus aureus isolate 1984 after 24 hrs by modified broth macrodilution method; details: isolate 1984, 24 h; procedure, shortened: as §1
[10] = test system: Staphylococcus aureus; test: Antibacterial activity against vancomycin-intermediate Staphylococcus aureus isolate 1005 after 24 hrs by modified broth macrodilution method; details: isolate 1005, 24 h; procedure, shortened: as §1
[11] = test system: Staphylococcus aureus; test: Antibacterial activity against vancomycin-resistant Staphylococcus aureus isolate 1263 after 24 hrs by modified broth macrodilution method; details: isolate 1263, 24 h; procedure, shortened: as §1
[12] = test system: Staphylococcus aureus; test: Antibacterial activity against vancomycin-intermediate Staphylococcus aureus isolate 555 after 24 hrs by modified broth macrodilution method; details: isolate 555, 24 h; procedure, shortened: as §1
[13] = test system: Staphylococcus aureus; test: Antibacterial activity against community-acquired methicillin-resistant panton-valentine leukocidin-negative Staphylococcus aureus isolate 1470 after 24 hrs by modified broth macrodilution method; details: isolate 1470, 24 h; procedure, shortened: as §1
[14] = test system: Staphylococcus aureus; test: Antibacterial activity against vancomycin-hetero-intermediate Staphylococcus aureus isolate 873 after 24 hrs by modified broth macrodilution method; details: isolate 873, 24 h; procedure, shortened: as §1
[15] = test system: Staphylococcus aureus; test: Antibacterial activity against vancomycin-resistant Staphylococcus aureus isolate 510 after 24 hrs by modified broth macrodilution method; details: isolate 510, 24 h; procedure, shortened: as §1
[16] = test system: Staphylococcus aureus; test: Antibacterial activity against hospital-acquired methicillin-resistant Staphylococcus aureus isolate 1776 after 24 hrs by modified broth macrodilution method; details: isolate 1776, 24 h; procedure, shortened: as §1
[17] = test system: Staphylococcus aureus; test: Antibacterial activity against vancomycin-resistant Staphylococcus aureus isolate 557 after 24 hrs by modified broth macrodilution method; details: isolate 557, 24 h; procedure, shortened: as §1
[18] = test system: Staphylococcus aureus; test: Antibacterial activity against hospital-acquired methicillin-resistant Staphylococcus aureus isolate 1867 after 24 hrs by modified broth macrodilution method; details: isolate 1867, 24 h; procedure, shortened: as §1
[19] = test system: Staphylococcus aureus; test: Antibacterial activity against hospital-acquired methicillin-resistant Staphylococcus aureus isolate 1751 after 24 hrs by modified broth macrodilution method; details: isolate 1751, 24 h; procedure, shortened: as §1
[20] = test system: Staphylococcus aureus; test: Antibacterial activity against community-acquired methicillin-resistant panton-valentine leukocidin-positive Staphylococcus aureus isolate 1472 after 24 hrs by modified broth macrodilution method; details: isolate 1472, 24 h; procedure, shortened: as §1
[21] = test system: Staphylococcus aureus; test: Antibacterial activity against vancomycin-intermediate Staphylococcus aureus isolate 1011 after 24 hrs by modified broth macrodilution method; details: isolate 1011, 24 h; procedure, shortened: as §1
[22] = test system: Staphylococcus aureus; test: Antibacterial activity against vancomycin-intermediate Staphylococcus aureus isolate 511 after 24 hrs by modified broth macrodilution method; details: isolate 511, 24 h; procedure, shortened: as §1
[23] = test system: Staphylococcus aureus; test: Antibacterial activity against hospital-acquired methicillin-resistant Staphylococcus aureus isolate 1808 after 24 hrs by modified broth macrodilution method; details: isolate 1808, 24 h; procedure, shortened: as §1
[24] = test system: Staphylococcus aureus; test: Antibacterial activity against hospital-acquired methicillin-resistant Staphylococcus aureus isolate 1838 after 24 hrs by modified broth macrodilution method; details: isolate 1838, 24 h; procedure, shortened: as §1
[25] = test system: Staphylococcus aureus; test: Antibacterial activity against vancomycin-intermediate Staphylococcus aureus isolate 770 after 24 hrs by modified broth macrodilution method; details: isolate 770, 24 h; procedure, shortened: as §1
[26] = test system: Staphylococcus aureus; test: Antibacterial activity against vancomycin-intermediate Staphylococcus aureus isolate 1008 after 24 hrs by modified broth macrodilution method; details: isolate 1008, 24 h; procedure, shortened: as §1
[27] = test system: Staphylococcus aureus; test: Antibacterial activity against vancomycin-intermediate Staphylococcus aureus isolate 1009 after 24 hrs by modified broth macrodilution method; details: isolate 1009, 24 h; procedure, shortened: as §1
[28] = test system: Staphylococcus aureus; test: Antibacterial activity against hospital-acquired methicillin-resistant Staphylococcus aureus isolate 1806 after 24 hrs by modified broth macrodilution method; details: isolate 1806, 24 h; procedure, shortened: as §1
[29] = test system: Staphylococcus aureus; test: Antibacterial activity against vancomycin-resistant Staphylococcus aureus isolate 1264 after 24 hrs by modified broth macrodilution method; details: isolate 1264, 24 h; procedure, shortened: as §1
[30] = test system: Staphylococcus aureus; test: Antibacterial activity against community-acquired methicillin-resistant panton-valentine leukocidin-positive Staphylococcus aureus isolate 593 after 24 hrs by modified broth macrodilution method; details: isolate 593, 24 h; procedure, shortened: as §1
[31] = test system: Staphylococcus aureus; test: Antibacterial activity against vancomycin-intermediate Staphylococcus aureus isolate 1004 after 24 hrs by modified broth macrodilution method; details: isolate 1004, 24 h; procedure, shortened: as §1
[32] = test system: Staphylococcus aureus; test: Antibacterial activity against community-acquired methicillin-resistant panton-valentine leukocidin-positive Staphylococcus aureus isolate 1468 after 24 hrs by modified broth macrodilution method; details: isolate 1468, 24 h; procedure, shortened: as §1
[33] = test system: Staphylococcus aureus; test: Antibacterial activity against vancomycin-intermediate Staphylococcus aureus isolate 1006 after 24 hrs by modified broth macrodilution method; details: isolate 1006, 24 h; procedure, shortened: as §1
[34] = test system: Staphylococcus aureus; test: Antibacterial activity against hospital-acquired methicillin-resistant Staphylococcus aureus isolate 1766 after 24 hrs by modified broth macrodilution method; details: isolate 1766, 24 h; procedure, shortened: as §1
[35] = test system: Staphylococcus aureus; test: Antibacterial activity against community-acquired methicillin-resistant panton-valentine leukocidin-positive Staphylococcus aureus isolate 1471 after 24 hrs by modified broth macrodilution method; details: isolate 1471, 24 h; procedure, shortened: as §1
[36] = test system: Staphylococcus aureus; test: Antibacterial activity against vancomycin-intermediate Staphylococcus aureus isolate 1010 after 24 hrs by modified broth macrodilution method; details: isolate 1010, 24 h; procedure, shortened: as §1
[37] = test system: Staphylococcus aureus; test: Antibacterial activity against vancomycin-intermediate Staphylococcus aureus isolate 1017 after 24 hrs by modified broth macrodilution method; details: isolate 1017, 24 h; procedure, shortened: as §1
[38] = test system: Staphylococcus aureus; test: Antibacterial activity against vancomycin-intermediate Staphylococcus aureus isolate 1015 after 24 hrs by modified broth macrodilution method; details: isolate 1015, 24 h; procedure, shortened: as §1
[39] = test system: Staphylococcus aureus; test: Antibacterial activity against vancomycin-intermediate Staphylococcus aureus isolate 1016 after 24 hrs by modified broth macrodilution method; details: isolate 1016, 24 h; procedure, shortened: as §1
[40] = test system: Staphylococcus aureus; test: Antibacterial activity against hospital-acquired methicillin-resistant Staphylococcus aureus isolate 1851 after 24 hrs by modified broth macrodilution method; details: isolate 1851, 24 h; procedure, shortened: as §1
[41] = test system: Staphylococcus aureus; test: Antibacterial activity against vancomycin-intermediate Staphylococcus aureus isolate 1012 after 24 hrs by modified broth macrodilution method; details: isolate 1012, 24 h; procedure, shortened: as §1
[42] = test system: Staphylococcus aureus; test: Antibacterial activity against vancomycin-resistant Staphylococcus aureus after 24 hrs by modified broth macrodilution method; procedure, shortened: as §1
[43] = test system: Staphylococcus aureus; test: Antibacterial activity against community-acquired methicillin-resistant panton-valentine leukocidin-positive Staphylococcus aureus isolate 950 after 24 hrs by modified broth macrodilution method; details: isolate 950, 24 h; procedure, shortened: as §1
[44] = test system: Staphylococcus aureus; test: Antibacterial activity against vancomycin-intermediate Staphylococcus aureus after 24 hrs by modified broth macrodilution method; procedure, shortened: as §1
[45] = test system: Staphylococcus aureus; test: Antibacterial activity against community-acquired methicillin-resistant panton-valentine leukocidin-positive Staphylococcus aureus isolate 693 after 24 hrs by modified broth macrodilution method; details: isolate 693, 24 h; procedure, shortened: as §1
[46] = test system: Staphylococcus aureus; test: Antibacterial activity against vancomycin-intermediate Staphylococcus aureus isolate 1287 after 24 hrs by modified broth macrodilution method; details: isolate 1287, 24 h; procedure, shortened: as §1
[47] = test system: Staphylococcus aureus; test: Antibacterial activity against vancomycin-intermediate Staphylococcus aureus isolate 1013 after 24 hrs by modified broth macrodilution method; details: isolate 1013, 24 h; procedure, shortened: as §1
[48] = test system: Staphylococcus aureus; test: Antibacterial activity against vancomycin-intermediate Staphylococcus aureus isolate 1003 after 24 hrs by modified broth macrodilution method; details: isolate 1003, 24 h; procedure, shortened: as §1
[49] = test system: Staphylococcus aureus; test: Antibacterial activity against vancomycin-resistant Staphylococcus aureus isolate 509 after 24 hrs by modified broth macrodilution method; details: isolate 509, 24 h; procedure, shortened: as §1
[50] = test system: Staphylococcus aureus; test: Antibacterial activity against vancomycin-hetero-intermediate Staphylococcus aureus isolate 618 after 24 hrs by modified broth macrodilution method; details: isolate 618, 24 h; procedure, shortened: as §1
[51] = test system: Staphylococcus aureus; test: Antibacterial activity against vancomycin-hetero-intermediate Staphylococcus aureus after 24 hrs by modified broth macrodilution method; procedure, shortened: as §1

CN[C@@H]1[C@@H](O)[C@@](C)(O[C@@H]2[C@@H](O)[C@H](O[C@H]3OC(CNCCO)=CC[C@H]3N)[C@@H](N)C[C@H]2NC(=O)[C@H](O)CCN)OC[C@]1(C)O
MIC [1]: 4 µg/mL (≈ 6.59 µM) | MIC [2]: 2 µg/mL (≈ 3.3 µM) | MIC [3]: 2 µg/mL (≈ 3.3 µM) | MIC [4]: 4 µg/mL (≈ 6.59 µM) | MIC [5]: 2 µg/mL (≈ 3.3 µM) | MIC [6]: 1 µg/mL (≈ 1.65 µM) | MIC [7]: 4 µg/mL (≈ 6.59 µM) | MIC [8]: 8 µg/mL (≈ 13.2 µM) | MIC [9]: 4 µg/mL (≈ 6.59 µM) | MIC [10]: 2 µg/mL (≈ 3.3 µM) | MIC [11]: 2 µg/mL (≈ 3.3 µM) | MIC [12]: 4 µg/mL (≈ 6.59 µM) | MIC [13]: 2 µg/mL (≈ 3.3 µM) | MIC [14]: 1 µg/mL (≈ 1.65 µM) | MIC [15]: 1 µg/mL (≈ 1.65 µM) | MIC [16]: 4 µg/mL (≈ 6.59 µM) | MIC [17]: 0.5 µg/mL (≈ 0.824 µM) | MIC [18]: 4 µg/mL (≈ 6.59 µM) | MIC [19]: 2 µg/mL (≈ 3.3 µM) | MIC [20]: 2 µg/mL (≈ 3.3 µM) | MIC [21]: 2 µg/mL (≈ 3.3 µM) | MIC [22]: 2 µg/mL (≈ 3.3 µM) | MIC [23]: 2 µg/mL (≈ 3.3 µM) | MIC [24]: 2 µg/mL (≈ 3.3 µM) | MIC [25]: 2 µg/mL (≈ 3.3 µM) | MIC [26]: 2 µg/mL (≈ 3.3 µM) | MIC [27]: 2 µg/mL (≈ 3.3 µM) | MIC [28]: 2 µg/mL (≈ 3.3 µM) | MIC [29]: 1 µg/mL (≈ 1.65 µM) | MIC [30]: 4 µg/mL (≈ 6.59 µM) | MIC [31]: 4 µg/mL (≈ 6.59 µM) | MIC [32]: 4 µg/mL (≈ 6.59 µM) | MIC [33]: 4 µg/mL (≈ 6.59 µM) | MIC [34]: 2 µg/mL (≈ 3.3 µM) | MIC [35]: 4 µg/mL (≈ 6.59 µM) | MIC [36]: 1 µg/mL (≈ 1.65 µM) | MIC [37]: 2 µg/mL (≈ 3.3 µM) | MIC [38]: 4 µg/mL (≈ 6.59 µM) | MIC [39]: 2 µg/mL (≈ 3.3 µM) | MIC [40]: 4 µg/mL (≈ 6.59 µM) | MIC [41]: 2 µg/mL (≈ 3.3 µM) | MIC [42]: 0.5 µg/mL (≈ 0.824 µM) | MIC [43]: 4 µg/mL (≈ 6.59 µM) | MIC [44]: 1 µg/mL (≈ 1.65 µM) | MIC [45]: 2 µg/mL (≈ 3.3 µM) | MIC [46]: 4 µg/mL (≈ 6.59 µM) | MIC [47]: 2 µg/mL (≈ 3.3 µM) | MIC [48]: 1 µg/mL (≈ 1.65 µM) | MIC [49]: 1 µg/mL (≈ 1.65 µM) | MIC [50]: 1 µg/mL (≈ 1.65 µM) | MIC [51]: 1 µg/mL (≈ 1.65 µM)
